Test [1] relates to [Y473E]-PPARγ LBD. As to the kind of experiment: TR-FRET coregulator interaction assay. The class given is biochemical, human.
Test [2] relates to [Y473E]-PPARγ LBD. As to the kind of experiment: Isothermal titration calorimetry. As to conditions: ITC at 25°C; Figure S7; in words. The class given is binding, human. Summed up:
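Human PPARγ LBD Y473E mutant (residues 203–477), expressed His-tagged in E. coli BL21(DE3), purified by Ni-NTA and gel filtration. Protein at 30 μM in the cell; test compound at 300 μM in the syringe. Both in 20 mM potassium phosphate pH 7.4, 50 mM KCl, 5 mM TCEP, 0.5 mM EDTA, 0.17% DMSO. A 0.4 μL pre-injection, then nineteen 2 μL injections at 25°C, stirring 1200 rpm.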

The next test concerns the target T1, PPARγ LBD (Homo sapiens, UniProt P37231).
T1 sequence (P37231 203-477 isoform P37231-2): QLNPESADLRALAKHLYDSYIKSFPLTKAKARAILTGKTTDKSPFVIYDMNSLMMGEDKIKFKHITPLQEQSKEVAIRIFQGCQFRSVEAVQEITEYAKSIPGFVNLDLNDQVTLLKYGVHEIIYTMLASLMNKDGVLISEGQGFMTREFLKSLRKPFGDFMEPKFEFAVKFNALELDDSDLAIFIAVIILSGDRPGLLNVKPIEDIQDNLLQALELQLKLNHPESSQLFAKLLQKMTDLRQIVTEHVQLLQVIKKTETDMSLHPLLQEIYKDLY
As to the kind of experiment: TR-FRET fluorescent tracer ligand displacement assay. Format: binding. In general terms: Time-resolved FRET reads energy transfer from a long-lived donor to a nearby acceptor.

Data on two compounds can be found in article PMC8418994 (Structure (London, England : 1993), 2021).

A word on the Ki: it is the equilibrium dissociation constant of an inhibitor or competing ligand from its target.

Consider `CN(CCOc1ccc(C[C@H](Nc2ccccc2C(=O)c2ccccc2)C(=O)O)cc1)c1ccccn1` [GW1929], for which the “concentration-dependent effect on interaction of the TRAP220/MED1 coactivator peptide” value in test [Y473E]-PPARγ LBD [1] is on record as “essentially no concentration-dependent effect”. Moreover, the “binding affinity to [Y473E]-PPARγ LBD” value in test [Y473E]-PPARγ LBD [2] is “reasonably high affinity”.

The compound `Cc1oc(-c2ccccc2)nc1CCC(=O)c1ccc(CC2SC(=O)NC2=O)cc1` (stereo not drawn) [darglitazone] showed a Ki at PPARγ LBD of at most 1 nM.
